A word on the CC50: it is the concentration at which the toxic effect on the cells reaches its halfway point. Low values mean harm at low concentration, high ones better tolerance by the cells. For orientation: IC50 means the concentration needed to halve the response being measured.

The record followed here is ChEMBL document CHEMBL1149461, “Synthesis and structure-activity relationship studies of CD4 down-modulating cyclotriazadisulfonamide (CADA) analogues” (J Med Chem, 2006).

Assay [1] deals with MT4. Nature of the assay: Cytotoxicity against MT4 cells. As to conditions: Homo sapiens. The class given is functional.
In assay [2] the test system is Human immunodeficiency virus 1. Nature of the assay: Antiviral activity against HIV1 NL4.3 in MT4 cells. The class given is functional, organism-based. As to conditions: Human immunodeficiency virus 1, NL4.3, MT4.
Assay [3] concerns MT4. Description: Inhibition of CD4 antigen expression in MT4 cells. The class given is functional, cell-based. To be noted: Homo sapiens. The essentials: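 MT-4 cells were labelled with FITC-conjugated anti-CD4 mAb to read surface CD4 by mean fluorescence intensity. IC50 is the concentration giving 50% loss of cell-surface CD4. Top concentrations tested were 15 or 75 µM. Where 50% reduction was not reached, the value is reported as a lower limit based on the highest concentration used.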

`C=C1CN(S(=O)(=O)c2ccc(C)cc2)CCCN(Cc2ccccc2)CCCN(S(=O)(=O)c2cccc3c(N(C)C)cccc23)C1` yielded a CC50 in the assay with MT4 [1] above 75 µM. Further, the half-maximal inhibitory concentration (IC50) in assay [2] was 9.5 µM; in the assay with MT4 [3] (read-out: IC50) it was 1.3 µM; in the assay on MT4 [3] (read-out: Log IC50 (converted)) it was 1.29 µM.

As to `C=C1CN(S(=O)(=O)c2ccc(OC)cc2)CCCNCCCN(S(=O)(=O)c2ccc(OC)cc2)C1`, the cytotoxic concentration (CC50) with MT4 [1] stood at 43 µM. For the same compound, the IC50 in assay [2] was 6.3 µM; in the assay on MT4 [3] (read-out: IC50) it was 5.3 µM; in the assay on MT4 [3] (read-out: Log IC50 (converted)), 5.25 µM.

As for `C=C1CN(S(=O)(=O)c2ccc(OC)cc2)CCCN(CCC(C)C)CCCN(S(=O)(=O)c2ccc(OC)cc2)C1`, the CC50 in the assay on MT4 [1] worked out at 53 µM. Moreover, the results for the concentration for half-maximal inhibition (IC50) (in assay [2]; with MT4 [3] (read-out: IC50); in the assay on MT4 [3] (read-out: Log IC50 (converted))) were 0.63 µM, 0.29 µM and 0.288 µM, respectively.

As to `C=C1CN(S(=O)(=O)c2ccc(Br)cc2)CCCN(C(=O)OCC)CCCN(S(=O)(=O)c2ccc(Br)cc2)C1`, the midpoint of cytotoxicity with MT4 [1], the CC50, lay at 29 µM. Further, the half-inhibitory concentration (IC50) is 12.4 µM with MT4 [3] (read-out: IC50) and 12.3 µM with MT4 [3] (read-out: Log IC50 (converted)).

`C=C1CN(S(=O)(=O)c2ccc(OC)cc2)CCCN(Cc2ccccc2)CCCN(S(=O)(=O)c2ccc(OC)cc2)C1` showed a CC50 in the assay with MT4 [1] of 26 µM. The half-maximal inhibitory concentration (IC50) was 0.62 µM in assay [2], 0.22 µM in the assay with MT4 [3] (read-out: IC50) and 0.219 µM in the assay with MT4 [3] (read-out: Log IC50 (converted)).

`C=C1CN(S(=O)(=O)c2ccc(C)cc2)CCCN(CC2CCCCC2)CCCN(S(=O)(=O)c2cccc3c(N(C)C)cccc23)C1` returned a CC50 in the assay with MT4 [1] of 49 µM. Besides, the IC50 in assay [2] was 1.8 µM; in the assay with MT4 [3] (read-out: IC50) it was 0.61 µM; with MT4 [3] (read-out: Log IC50 (converted)), 0.617 µM.
